# MEKK2 WT-MEK5: raises or lowers MEK5 binding to wildtype human MEKK2 PB1 domain; Q9Y2U5; bead flow cytometry, Alexa488-MEK5 binding to MEKK2 WT; actives lie on both sides; binding response (% of control), % at 10 µM; 290,000 compounds, 1.1% hits; AID 1531; in the data active = binding response below about 67% or above about 130%; inconclusive = no clear call, values can overlap the other calls; inactive = in between
# MEKK3 PB1 HTS: raises or lowers MEK5 binding to the human MEKK3 PB1 domain; Q99759; bead-based flow cytometry, Alexa488-MEK5 binding to MEKK3; actives lie on both sides; 0 = blocked by unlabeled MEK5, 100 = vehicle; binding response (% of control), % at 10 µM; 290,000 compounds, 1.4% hits; AID 1529;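 active = binding response more than 3 SD above or below the average of its plate-row segment, actives on both sides; inconclusive = wells at one plate position flagged as instrument error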;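 note: Alexa488 bead fluorescence after subtracting the streptavidin-only scavenger bead signal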
# Apaf-1 inh: inhibitors of human Apaf-1 apoptosome. reconstituted apoptosome caspase-3 activity, DEVD-Rh110 fluorescence. inhibition, % at 20 µM. 330,000 compounds, 0.71% hits. O14727. AID 489030; active = inhibition of at least 40% at 20 µM;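 note: plate controls were DMSO wells for no effect and DEVD-CHO caspase inhibitor wells for full effect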
#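 Assay system: Apoptosome proteins | Medium: pH 7.5 Hepes buffer with CHAPS, BSA, DTT | Also added: Cytochrome c and DEVD-Rh110 substrate | Times: 30 min plus 50 min, RT | Detection: Rhodamine 110 fluorescence at Ex 480/Em 540 nm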
# UCH37 DUB inh: inhibitors of human deubiquitinating enzyme UCH37 | Q9Y5K5 | purified proteasome/UCH37, Ub-AMC cleavage fluorescence | inhibition, % (test concentration not listed) | 330,000 compounds, 0.33% hits;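 active = mean inhibition over replicate wells above about 20%, limit read from the data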;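 note: 0% = compound-free wells with enzyme and 100% = wells lacking proteasome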
#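 system = Proteasome-associated human UCH37 deubiquitinase | amount = 0.15 nM proteasome as dispensed | medium = pH 7.4 Tris-HCl (50 mM) with ovalbumin, ATP-MgCl2, DTT | incubation = 30 min preincubation with enzyme, 25 min cleavage at room temperature | detection = AMC fluorescence 355/460 nm | read-out basis = percent inhibition | controls = no-proteasome and no-compound wells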
# UBC13 polyUb: blocks human UBC13 polyubiquitin chain formation; P61088; AID 485273; 330,000 compounds, 0.47% hits; TR-FRET; inhibition, % at 20 µM; in the data active = inhibition above about 45%, passing the limit was not always enough; inconclusive = no clear call, values can overlap the other calls
# Target sequence (P61088 whole entry, looked up): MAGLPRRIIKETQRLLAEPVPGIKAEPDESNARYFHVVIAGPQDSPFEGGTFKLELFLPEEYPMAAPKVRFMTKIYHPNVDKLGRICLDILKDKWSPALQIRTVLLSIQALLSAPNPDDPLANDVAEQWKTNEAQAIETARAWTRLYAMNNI
# MEKK2 mut-MEK5: signal of MEK5 binding to mutant human MEKK2 PB1 domain; bead flow cytometry, Alexa488-MEK5 binding to MEKK2 mutant; percent response, % at 10 µM; 290,000 compounds, 0.35% hits; AID 1530; in the data active = percent response above about 24%, passing the limit was not always enough
# Casp3 counter: caspase-3 inhibition (UBC13 counter-screen). AID 488856. Recombinant caspase-3, Caspase-Glo 3/7 luminescence, 60 min. 1,400 compounds, 4% hits. inhibition, % at 20 µM. shares compounds with UBC13 polyUb;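 active = mean inhibition across replicates above about 26%, limit read from the data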;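 note: plate controls were DMSO with caspase-3 for no effect and DMSO wells lacking enzyme for full effect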
# Target sequence (P42574 whole entry, looked up): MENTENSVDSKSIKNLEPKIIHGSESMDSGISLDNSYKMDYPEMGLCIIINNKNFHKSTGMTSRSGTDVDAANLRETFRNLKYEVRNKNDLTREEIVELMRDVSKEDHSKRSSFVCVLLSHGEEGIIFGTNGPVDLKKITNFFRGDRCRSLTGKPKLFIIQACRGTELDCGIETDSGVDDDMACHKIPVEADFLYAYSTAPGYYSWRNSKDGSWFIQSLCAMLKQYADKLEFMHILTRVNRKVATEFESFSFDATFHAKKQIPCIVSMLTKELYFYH
# UBC13 conf: confirmation of human UBC13 polyubiquitin inhibitors. 1,400 compounds, 68% hits. AID 488859. inhibition, % at 10 µM. UBC13 polyubiquitination, TR-FRET, biochemical. shares compounds with UBC13 polyUb; in the data active = inhibition above about 45%; inconclusive = no clear call, values can overlap the other calls
# Numbers without * were called inactive; ? = inconclusive; / = not tested or not shown. The list is not random: actives were taken first. Their share in the collection is about 3%.
SMILES,MEKK2 WT-MEK5,MEKK3 PB1 HTS,Apaf-1 inh,UCH37 DUB inh,UBC13 polyUb,MEKK2 mut-MEK5,Casp3 counter,UBC13 conf
COc1ccc(NC(=O)CN(C)C(=O)c2cccc(S(=O)(=O)Nc3ccccc3Cl)c2)cc1,/,/,2.3,-0.7,-4.0,/,/,/
CCOc1ccc(Cl)cc1/C=N/NC(N)=O,107.0,105.0,6.8,/,49.7*,9.0,-2.5,53.4*
COC(=O)c1cccc(NC(=O)CSc2nncn2-c2ccccn2)c1,100.0,104.0,0.1,4.4,0.8,4.0,/,/
COc1ccccc1C(CNC(=O)C(CCSC)NS(=O)(=O)c1ccccc1F)N1CCCC1 (stereo not given),/,/,0.2,0.5,6.3,/,/,/
COc1ccccc1NC(=O)COC(=O)c1cc(C)nc2ccccc12,/,/,3.6,-5.5,47.9*,/,1.0,24.6
Cc1ccc2oc(Nc3nc(-c4ccccc4)cc(=O)[nH]3)nc2c1,97.0,104.0,-6.3,-2.8,5.1,-4.0,/,/
O=C(CCC(=O)N1CCOc2ccc(Cl)cc21)NCCCN1CCC(Cc2ccccc2)CC1,128.0,103.0,36.0,-0.1,92.2*,11.0,-4.1,91.5*
CC(C)(C)c1cc(-n2ccnc2)n2ncc(-c3ccc(Cl)cc3)c2n1,117.0,105.0,26.6,-0.9,-2.5,14.0,/,/
CC(=O)c1cccc(NC(=O)COc2ccccc2C(=O)c2cc(C#N)c(=O)n(C3CCCCC3)c2)c1,93.0,93.0,12.8,3.1,-0.9,-4.0,/,/
CC(=O)Nc1ccc(S(=O)(=O)NCC(=O)NNC(=O)c2csc(N3CCOCC3)n2)cc1,/,/,4.4,-1.2,5.6,/,/,/
Cc1cc(NC(=O)Cn2c(=O)n(CCCCC(=O)NC3CCN(Cc4ccccc4)CC3)c(=O)c3ccccc32)n[nH]1,90.0,93.0,-10.6,6.5,51.7*,-15.0,-2.2,48.2*
CCOC(=O)c1cc(-c2ccc(OC)cc2)nc2c1c(C)nn2CCC#N,100.0,100.0,18.5,-383.5,52.7*,-11.0,0.4,?
CC(=O)N1CCC(=NNC(=O)CSc2cc(C)c(Br)cc2C)CC1,89.0,97.0,11.2,1.4,-13.3,8.0,/,/
Cc1cc(C)c(NC(=O)CNC(=O)COC(=O)CN2C(=O)NC3(CCCC3)C2=O)c(C)c1,/,/,-4.8,1.0,-3.3,/,/,/
O=C(O)/C=C\C(=O)Nc1cc(O)ccc1[N+](=O)[O-],107.0,108.0,-6.8,11.3,-27.7,4.0,/,/
O=C(CCC(=O)N1CCOc2ccc(Cl)cc21)NCCCN1CCN(c2ccccc2F)CC1,114.0,103.0,18.8,3.8,62.5*,4.0,2.2,42.7
C=CCNC(=S)N/N=C/c1cn(C)c2ccccc12,97.0,92.0,-5.0,/,-4.7,1.0,/,/
O=S(=O)(c1cc(F)ccc1F)N1CCC2(CC1)OCCN2S(=O)(=O)c1ccccc1,/,/,14.3,2.4,-2.0,/,/,/
C[C@@H]1CCCCCCCCC(=O)OCCN[C@H](C)CCCCCCCCC(=O)OCCN[C@H](C)CCCCCCCCC(=O)OCCN1,/,/,68.5*,/,63.1*,/,-3.0,51.3*
C=CCOc1ccc(/C=C/C(=O)OCC(=O)NCCc2ccccc2)cc1,/,/,11.6,-6.2,-1.7,/,/,/
COc1cc(-c2cc(C(=O)Nc3ccc(S(N)(=O)=O)cc3)c3ccccc3n2)cc(OC)c1OC,99.0,105.0,14.6,-84.7,59.8*,5.0,-0.8,47.5*
CCCN(CCC)CCCNC(=O)c1cc2c(=O)n(CC)c3ccccc3c2s1,131.0,107.0,5.8,/,47.4*,7.0,-3.5,35.3
O=C1CC(c2ccccc2Cl)CC(O)=C1C=NCCCO (stereo not given),103.0,103.0,-5.0,1.3,-1.9,4.0,/,/
CC(=NCc1ccco1)c1c(C)[nH]n(-c2nc3ccccc3s2)c1=O,97.0,99.0,-12.6,-159.8,52.9*,0.0,77.6*,?
C=CCSc1nc(-c2ccccc2)c(C#N)c(=O)[nH]1,105.0,103.0,-16.3,4.2,38.3,5.0,/,/
SMILES,MEKK2 WT-MEK5,MEKK3 PB1 HTS,Apaf-1 inh,UCH37 DUB inh,UBC13 polyUb,MEKK2 mut-MEK5,Casp3 counter,UBC13 conf
Cc1c(CCOC(=O)CC23CC4CC(CC(C4)C2)C3)sc[n+]1CC(=O)c1ccccc1,139.0*,115.0,33.7,1.7,47.4*,2.0,-3.0,51.5*
Cc1nn(CC(=O)NCCCN2CCC(Cc3ccccc3)CC2)c(=O)c2cc(-c3ccccc3)nn12,161.0*,108.0,15.9,5.5,92.9*,48.0*,1.7,111.9*
COc1ccc(C(C)=O)cc1CSc1nc2ccccc2c(=O)n1-c1ccccc1C,98.0,108.0,-5.3,1.2,6.0,-1.0,/,/
Cc1ccc(-c2[nH]c3cc(C(=O)NCCCn4ccnc4)ccc3c(=O)c2O)cc1,110.0,100.0,5.9,-20.1,46.5*,10.0,-2.1,43.3
CC(=O)n1cc([C@H]2C=C(C(=O)Nc3ccccc3)O[C@@H](OCCCCO)C2)c2ccccc21,84.0,89.0,12.5,2.0,69.4*,3.0,2.4,44.8
C#CCOCCOCCOCCNc1nc(N2CCN(C(=O)[C@H](CCCCN)n3cc(CN)nn3)CC2)nc(N2CCN(C(=O)[C@H](CCCN=C(N)N)n3cc(C(N)[C@H](C)CC)nn3)CC2)n1 (stereo not given in full),/,/,34.7,1.8,92.2*,/,2.3,102.8*
O=C(N=Nc1c(O)n(C2OC(=O)c3ccccc32)c2ccccc12)c1ccc(O)cc1 (stereo not given),/,/,1.9,1.6,-14.4,/,/,/
Cc1cc(C)n(CCC(=O)N=Nc2c(O)[nH]c3ccccc23)n1,100.0,101.0,-18.4,9.2,4.0,-2.0,/,/
COCc1cc(=O)[nH]c(Nc2nc3ccccc3o2)n1,108.0,105.0,6.7,3.4,80.7*,6.0,43.2*,81.3*
CC(=O)c1ccc(NC(=O)CN2CCN(c3ccccc3)CC2)cc1,102.0,98.0,0.4,1.5,-5.9,-4.0,/,/
O=C(Nc1ccc(F)cc1)C(c1ccccc1)N1CCN(S(=O)(=O)c2ccccc2)CC1 (stereo not given),104.0,121.0,8.2,1.6,0.9,0.0,/,/
CCN(CC)Cc1cc2[nH]c3c4ccc(Cl)cc4ncc3c2cc1OC,163.0*,96.0,20.7,-0.6,66.7*,38.0*,2.3,10.4
COc1ccc(-c2cc3ccccc3s2)cc1[C@H]1[C@H]2C=CC[C@@H](C)[C@@H]2C(=O)N1Cc1ccccc1,93.0,96.0,0.9,1.2,48.4*,-4.0,60.3*,34.4

# Source: PubChem
